Data: ChEMBL document CHEMBL3286203, “Reactive oxygen species (ROS) inducible DNA cross-linking agents and their effect on cancer cells and normal lymphocytes” (J Med Chem, 2014)

Assay: Drug level in deuterated phosphate buffer treated with 40 mM N,N-Bis(2-chloroethyl)-4-(4,4,5,5-tetramethyl-1,3,2-dioxaborolan-2-yl)aniline after 24 hrs by 1H-NMR analysis
Assay type: physicochemical
Method in brief: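 1H NMR of the boronate mustard (40 mM) held 24 h in deuterated potassium phosphate buffer (4.0 mM) with no H2O2. Solvent was 1.0 M deuterated potassium phosphate buffer/DMSO-d6/D2O = 2:450:48.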

Structure (SMILES): CC1(C)OB(c2ccc(N(CCCl)CCCl)cc2)OC1(C)C
- Drug metabolism: metabolite_detected
